Assays:
[1] = Cytotoxicity against human HepG2 cells supplemented with fresh medium containing compound every 3 days for 9 days measured post-last dose by MTT assay; type: cell-based
In short: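 HepG2 cells were exposed to compound for 3 or 9 days and viability was read by MTT assay. CC50 is the concentration causing 50% cytotoxicity. Results are mean ± SD of three experiments.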

Hepatitis B virus [2] = test: Antiviral activity against Hepatitis B virus infected in human HepG2.2.15 cells assessed as inhibition of intracellular HBV DNA replication at 20 uM supplemented with fresh medium containing compound every 3 days for 6 days measured post-last dose by FQ-PCR analysis relative to control; type: functional
In short: (§1)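 HepG2.2.15 cultures were treated at 10, 20 or 40 µM for 3, 6 and 9 days. Both intracellular and extracellular HBV DNA levels were then determined and compared with untreated cells.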

Hepatitis B virus [3] = test: Antiviral activity against Hepatitis B virus infected in human HepG2.2.15 cells assessed as inhibition of intracellular HBV DNA replication at 40 uM supplemented with fresh medium containing compound every 3 days for 6 days measured post-last dose by FQ-PCR analysis relative to control; type: functional
In short: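 HepG2.2.15 cells exposed to 10, 20 or 40 µM for 3, 6 or 9 days; intracellular and extracellular HBV DNA levels measured.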

Hepatitis B virus [4] = test: Antiviral activity against Hepatitis B virus infected in human HepG2.2.15 cells assessed as inhibition of intracellular HBV DNA replication at 20 uM supplemented with fresh medium containing compound every 3 days for 9 days measured post-last dose by FQ-PCR analysis relative to control; type: functional; in short: as §1
Hepatitis B virus [5] = test: Antiviral activity against Hepatitis B virus infected in human HepG2.2.15 cells assessed as inhibition of intracellular HBV DNA replication at 40 uM supplemented with fresh medium containing compound every 3 days for 9 days measured post-last dose by FQ-PCR analysis relative to control; type: functional; in short: as §1
Hepatitis B virus [6] = test: Antiviral activity against Hepatitis B virus infected in human HepG2.2.15 cells assessed as inhibition of extracellular HBV DNA replication at 40 uM measured on day 3 by FQ-PCR analysis relative to control; type: functional; conditions: HepG2.2.15, 72 h; in short: as §1
Hepatitis B virus [7] = test: Antiviral activity against Hepatitis B virus infected in human HepG2.2.15 cells assessed as inhibition of extracellular HBV DNA replication at 20 uM supplemented with fresh medium containing compound every 3 days for 6 days measured post-last dose by FQ-PCR analysis relative to control; type: functional; in short: as §1
Hepatitis B virus [8] = test: Antiviral activity against Hepatitis B virus infected in human HepG2.2.15 cells assessed as inhibition of extracellular HBV DNA replication at 40 uM supplemented with fresh medium containing compound every 3 days for 6 days measured post-last dose by FQ-PCR analysis relative to control; type: functional; in short: as §1
Hepatitis B virus [9] = test: Antiviral activity against Hepatitis B virus infected in human HepG2.2.15 cells assessed as inhibition of extracellular HBV DNA replication at 10 uM supplemented with fresh medium containing compound every 3 days for 9 days measured post-last dose by FQ-PCR analysis relative to control; type: functional; in short: as §1
Hepatitis B virus [10] = test: Antiviral activity against Hepatitis B virus infected in human HepG2.2.15 cells assessed as inhibition of extracellular HBV DNA replication at 40 uM supplemented with fresh medium containing compound every 3 days for 9 days measured post-last dose by FQ-PCR analysis relative to control; type: functional; in short: as §1
Hepatitis B virus [11] = test: Antiviral activity against lamivudine-resistant Hepatitis B virus harboring L180M/M204V mutant infected in human HepG2.2.15 cells assessed as inhibition of intracellular HBV DNA replication at 20 uM measured on day 3 by FQ-PCR analysis relative to control; type: functional; conditions: HepG2.2.15, 72 h
In short: (§2)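 Lamivudine-resistant cell line transfected with the L180M/M204V mutant, exposed to 10, 20 or 40 µM for 3, 6 or 9 days. Intracellular and extracellular HBV DNA levels measured.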

Hepatitis B virus [12] = test: Antiviral activity against lamivudine-resistant Hepatitis B virus harboring L180M/M204V mutant infected in human HepG2.2.15 cells assessed as inhibition of intracellular HBV DNA replication at 40 uM measured on day 3 by FQ-PCR analysis relative to control; type: functional; conditions: HepG2.2.15, 72 h; in short: as §2
Hepatitis B virus [13] = test: Antiviral activity against lamivudine-resistant Hepatitis B virus harboring L180M/M204V mutant infected in human HepG2.2.15 cells assessed as inhibition of intracellular HBV DNA replication at 10 uM supplemented with fresh medium containing compound every 3 days for 9 days measured post-last dose by FQ-PCR analysis relative to control; type: functional; in short: as §2
Hepatitis B virus [14] = test: Antiviral activity against lamivudine-resistant Hepatitis B virus harboring L180M/M204V mutant infected in human HepG2.2.15 cells assessed as inhibition of intracellular HBV DNA replication at 40 uM supplemented with fresh medium containing compound every 3 days for 9 days measured post-last dose by FQ-PCR analysis relative to control; type: functional; in short: as §2
Hepatitis B virus [15] = test: Antiviral activity against lamivudine-resistant Hepatitis B virus harboring L180M/M204V mutant infected in human HepG2.2.15 cells assessed as inhibition of extracellular HBV DNA replication at 20 uM measured on day 3 by FQ-PCR analysis relative to control; type: functional; conditions: HepG2.2.15, 72 h; in short: as §2
Hepatitis B virus [16] = test: Antiviral activity against lamivudine-resistant Hepatitis B virus harboring L180M/M204V mutant infected in human HepG2.2.15 cells assessed as inhibition of extracellular HBV DNA replication at 10 uM measured on day 3 by FQ-PCR analysis relative to control; type: functional; conditions: HepG2.2.15, 72 h; in short: as §2
Hepatitis B virus [17] = test: Antiviral activity against lamivudine-resistant Hepatitis B virus harboring L180M/M204V mutant infected in human HepG2.2.15 cells assessed as inhibition of extracellular HBV DNA replication at 40 uM measured on day 3 by FQ-PCR analysis relative to control; type: functional; conditions: HepG2.2.15, 72 h; in short: as §2
Hepatitis B virus [18] = test: Antiviral activity against lamivudine-resistant Hepatitis B virus harboring L180M/M204V mutant infected in human HepG2.2.15 cells assessed as inhibition of extracellular HBV DNA replication at 20 uM supplemented with fresh medium containing compound every 3 days for 6 days measured post-last dose by FQ-PCR analysis relative to control; type: functional; in short: as §2
Hepatitis B virus [19] = test: Antiviral activity against lamivudine-resistant Hepatitis B virus harboring L180M/M204V mutant infected in human HepG2.2.15 cells assessed as inhibition of extracellular HBV DNA replication at 10 uM supplemented with fresh medium containing compound every 3 days for 9 days measured post-last dose by FQ-PCR analysis relative to control; type: functional; in short: as §2

With `C[C@@]1(F)[C@H](O)[C@@H](CO)O[C@H]1n1nnc2c(Nc3ccc(Cl)cc3F)ncnc21` the CC50 at 216 h [1] was 245 µM, the “inhibition (INH)” value (Hepatitis B virus [2]) was 47% and the “inhibition (INH)” value (Hepatitis B virus [3]) was 65.2%. For the same compound, the “inhibition (INH)” value (Hepatitis B virus [4]) was 67.4%, the “inhibition (INH)” value (Hepatitis B virus [5]) was 80.2% and the inhibition at 40 µM (Hepatitis B virus [6]) was 34.7%. For the same compound, the “inhibition (INH)” value (Hepatitis B virus [7]) was 42.6%, the “inhibition (INH)” value (Hepatitis B virus [8]) was 68.9% and the “inhibition (INH)” value (Hepatitis B virus [9]) was 36.9%. For the same compound, the “inhibition (INH)” value (Hepatitis B virus [10]) was 82.5%, the inhibition at 20 µM (Hepatitis B virus [11]) was 17.5% and the inhibition at 40 µM (Hepatitis B virus [12]) was 31.3%. The “inhibition (INH)” value (Hepatitis B virus [13]) was 36.6%, the “inhibition (INH)” value (Hepatitis B virus [14]) was 76.4% and the inhibition at 20 µM (Hepatitis B virus [15]) was 35.6%. The inhibition at 10 µM (Hepatitis B virus [16]) was 11%, the inhibition at 40 µM (Hepatitis B virus [17]) was 45.2% and the “inhibition (INH)” value (Hepatitis B virus [18]) was 49.5%. For the same compound, the “inhibition (INH)” value (Hepatitis B virus [19]) was 32.1%.
